Reference: ChEMBL document CHEMBL1137618, “Synthesis and structure-activity relationship studies of 3,6-diazabicyclo[3.2.0]heptanes as novel alpha4beta2 nicotinic acetylcholine receptor selective agonists” (J Med Chem, 2007)

What was measured:
[1] = target: T1, Neuronal acetylcholine receptor; alpha3/beta4 (Homo sapiens, UniProt P30926+P32297); assay: Agonist activity at recombinant human alpha3beta4 nAChR expressed in HEK293 cells assessed as induction of calcium influx by FLIPR assay relative to nicotine; type: functional, cell-based
T1 sequence (P30926 whole entry): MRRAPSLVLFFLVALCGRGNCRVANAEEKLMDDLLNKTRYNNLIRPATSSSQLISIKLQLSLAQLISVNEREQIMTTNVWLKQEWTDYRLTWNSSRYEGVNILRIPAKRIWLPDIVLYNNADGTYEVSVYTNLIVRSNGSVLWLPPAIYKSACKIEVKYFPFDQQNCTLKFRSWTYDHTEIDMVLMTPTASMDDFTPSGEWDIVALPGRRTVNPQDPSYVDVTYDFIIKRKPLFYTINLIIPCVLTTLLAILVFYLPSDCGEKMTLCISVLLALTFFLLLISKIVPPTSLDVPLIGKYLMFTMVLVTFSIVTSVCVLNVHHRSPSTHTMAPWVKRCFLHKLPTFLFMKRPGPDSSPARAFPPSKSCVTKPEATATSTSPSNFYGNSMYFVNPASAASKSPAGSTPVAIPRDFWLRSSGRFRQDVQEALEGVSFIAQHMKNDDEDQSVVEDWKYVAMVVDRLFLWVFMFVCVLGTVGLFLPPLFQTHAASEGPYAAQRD
T1 sequence (P32297 whole entry): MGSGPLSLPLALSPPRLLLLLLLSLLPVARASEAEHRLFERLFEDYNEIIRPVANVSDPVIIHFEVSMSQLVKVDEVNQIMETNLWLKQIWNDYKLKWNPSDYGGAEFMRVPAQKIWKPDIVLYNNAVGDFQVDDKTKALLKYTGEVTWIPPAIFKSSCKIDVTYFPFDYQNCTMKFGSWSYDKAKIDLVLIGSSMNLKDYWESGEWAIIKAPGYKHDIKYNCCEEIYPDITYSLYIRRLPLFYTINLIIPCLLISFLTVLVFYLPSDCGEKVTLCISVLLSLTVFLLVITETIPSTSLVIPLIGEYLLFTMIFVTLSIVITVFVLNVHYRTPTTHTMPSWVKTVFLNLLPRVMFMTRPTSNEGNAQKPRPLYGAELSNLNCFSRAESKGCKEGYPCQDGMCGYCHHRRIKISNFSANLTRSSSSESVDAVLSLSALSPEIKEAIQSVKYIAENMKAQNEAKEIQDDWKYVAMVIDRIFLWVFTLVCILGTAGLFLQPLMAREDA
Procedure, shortened: (§1)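 HEK-293 lines stably expressing human α4β2 or α3β4 nAChR, grown 24-48 h at 37 °C on poly-D-lysine in DMEM/10% FBS. Loaded with 2-4 µM Fluo-4 AM for ~0.75-1 h at room temperature in the dark, in NMDG Ringer pH 7.4. Serial log dilutions added, then peak calcium fluorescence read on FLIPR after buffer-blank subtraction.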

[2] = target: T1, Neuronal acetylcholine receptor; alpha3/beta4; assay: Agonist activity at recombinant human alpha-3-beta-4 nAChR expressed in HEK293 cells assessed as induction of calcium influx by FLIPR assay; type: functional, cell-based
[3] = target: T2, Neuronal acetylcholine receptor; alpha4/beta2 (Homo sapiens, UniProt P17787+P43681); assay: Agonist activity at recombinant human alpha-4-beta-2 nAChR expressed in HEK293 cells assessed as induction of calcium influx by FLIPR assay; type: functional, cell-based
T2 sequence (P17787 whole entry): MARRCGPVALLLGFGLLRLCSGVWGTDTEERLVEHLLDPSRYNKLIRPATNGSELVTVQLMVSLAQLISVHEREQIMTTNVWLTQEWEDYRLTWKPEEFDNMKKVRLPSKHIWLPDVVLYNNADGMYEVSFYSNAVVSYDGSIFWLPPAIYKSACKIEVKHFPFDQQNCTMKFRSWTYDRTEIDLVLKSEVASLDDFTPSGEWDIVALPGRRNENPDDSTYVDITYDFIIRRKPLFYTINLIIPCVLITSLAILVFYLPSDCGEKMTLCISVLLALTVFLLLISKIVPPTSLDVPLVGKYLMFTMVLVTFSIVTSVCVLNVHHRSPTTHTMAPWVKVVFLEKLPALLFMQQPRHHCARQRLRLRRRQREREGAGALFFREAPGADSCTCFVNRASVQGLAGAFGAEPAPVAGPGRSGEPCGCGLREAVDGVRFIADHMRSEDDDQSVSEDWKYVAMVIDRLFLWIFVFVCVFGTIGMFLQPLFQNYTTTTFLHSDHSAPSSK
T2 sequence (P43681 whole entry): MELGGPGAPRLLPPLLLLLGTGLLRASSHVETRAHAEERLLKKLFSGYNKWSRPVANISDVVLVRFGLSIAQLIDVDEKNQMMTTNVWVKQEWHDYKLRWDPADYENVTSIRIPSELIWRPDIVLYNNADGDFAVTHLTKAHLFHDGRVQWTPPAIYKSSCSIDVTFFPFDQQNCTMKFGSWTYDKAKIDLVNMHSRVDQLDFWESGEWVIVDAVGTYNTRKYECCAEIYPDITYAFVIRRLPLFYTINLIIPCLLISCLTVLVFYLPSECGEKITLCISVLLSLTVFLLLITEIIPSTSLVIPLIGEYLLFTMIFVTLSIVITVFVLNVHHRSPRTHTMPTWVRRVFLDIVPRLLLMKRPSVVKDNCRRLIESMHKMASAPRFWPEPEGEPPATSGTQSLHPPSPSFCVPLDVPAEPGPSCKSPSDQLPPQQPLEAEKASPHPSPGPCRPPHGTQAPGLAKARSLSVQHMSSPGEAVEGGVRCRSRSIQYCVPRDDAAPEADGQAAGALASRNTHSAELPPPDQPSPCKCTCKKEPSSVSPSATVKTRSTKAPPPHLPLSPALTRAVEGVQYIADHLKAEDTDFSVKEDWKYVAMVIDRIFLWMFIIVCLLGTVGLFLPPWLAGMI

[4] = target: T2, Neuronal acetylcholine receptor; alpha4/beta2; assay: Agonist activity at recombinant human alpha-4-beta-2 nAChR expressed in HEK293 cells assessed as induction of calcium influx by FLIPR assay relative to nicotine; type: functional, cell-based; procedure, shortened: as §1
[5] = Displacement of [3H]cytisine from neuronal nicotinic acetylcholine receptor in rat brain membrane; type: cell membranes

c1cncc(N2C[C@@H]3CNC[C@@H]32)c1
Activity [1]: 97%
EC50 ([2]; read-out: EC50): 9700 nM
EC50 ([3]; read-out: EC50): 2800 nM
EC50 ([3]; read-out: Log EC50 (converted)): 2690 nM
Activity [4]: 101%
Ki [5]: 0.7 nM
Log Ki [5]: -9.15

COc1cncc(N2C[C@@H]3CN[C@@H]3C2)c1
Activity [1]: 44%
EC50 ([2]; read-out: EC50): 48100 nM
EC50 ([2]; read-out: Log EC50 (converted)): 46800 nM
EC50 ([3]; read-out: EC50): 15800 nM
EC50 ([3]; read-out: Log EC50 (converted)): 13200 nM
Activity [4]: 55%
Ki [5]: 3 nM
Log Ki [5]: -8.52

Cc1cncc(N2C[C@@H]3CNC[C@@H]32)c1
Activity [1]: 74%
EC50 ([2]; read-out: EC50): 16900 nM
EC50 ([3]; read-out: EC50): 10400 nM
Activity [4]: 68%
Ki [5]: 1.1 nM
Log Ki [5]: -8.94

c1cncc(N2C[C@@H]3CN[C@@H]3C2)c1
Activity [1]: 90%
EC50 ([2]; read-out: EC50): 6100 nM
EC50 ([3]; read-out: EC50): 1600 nM
Activity [4]: 122%
Ki [5]: 1.2 nM
Log Ki [5]: -8.92

Clc1ccc(N2C[C@H]3CNC[C@H]32)cn1
Activity [1]: 104%
EC50 ([2]; read-out: EC50): 1100 nM
EC50 ([3]; read-out: EC50): 600 nM
EC50 ([3]; read-out: Log EC50 (converted)): 537 nM
Activity [4]: 127%
Ki [5]: 1.2 nM
Log Ki [5]: -8.91

Clc1cc(N2C[C@H]3CN[C@H]3C2)cnc1Cl
Activity [1]: 98%
EC50 ([2]; read-out: EC50): 50 nM
EC50 ([3]; read-out: EC50): 400 nM
EC50 ([3]; read-out: Log EC50 (converted)): 41.7 nM
Activity [4]: 162%
Ki [5]: 0.04 nM
Log Ki [5]: -10.4

NC(=O)c1cc(N2C[C@H]3CNC[C@H]32)cnc1Br
Activity [1]: 88%
EC50 ([2]; read-out: EC50): 21200 nM
EC50 ([2]; read-out: Log EC50 (converted)): 20900 nM
EC50 ([3]; read-out: EC50): 1100 nM
Activity [4]: 155%
Ki [5]: 6.5 nM
Log Ki [5]: -8.19

Clc1cc(N2C[C@H]3CNC[C@H]32)cnc1Cl
Activity [1]: 92%
EC50 ([2]; read-out: EC50): 1000 nM
EC50 ([3]; read-out: EC50): 300 nM
EC50 ([3]; read-out: Log EC50 (converted)): 263 nM
Activity [4]: 117%
Ki [5]: 0.3 nM
Log Ki [5]: -9.55

Clc1ccc(N2C[C@H]3CN[C@H]3C2)cn1
Activity [1]: 105%
EC50 ([2]; read-out: EC50): 400 nM
EC50 ([2]; read-out: Log EC50 (converted)): 34.7 nM
EC50 ([3]; read-out: EC50): 30 nM
EC50 ([3]; read-out: Log EC50 (converted)): 24.5 nM
Activity [4]: 126%
Ki [5]: 0.2 nM
Log Ki [5]: -9.77

Brc1cc(N2C[C@H]3CNC[C@H]32)cnc1Br
Activity [1]: 94%
EC50 ([2]; read-out: EC50): 1100 nM
EC50 ([3]; read-out: EC50): 6900 nM
EC50 ([3]; read-out: Log EC50 (converted)): 676 nM
Activity [4]: 131%
Ki [5]: 0.5 nM
Log Ki [5]: -9.35

COc1cncc(N2C[C@H]3CN[C@H]3C2)c1
Activity [1]: 99%
EC50 ([2]; read-out: EC50): 1000 nM
EC50 ([3]; read-out: EC50): 1000 nM
Activity [4]: 130%
Ki [5]: 0.1 nM
Log Ki [5]: -9.96

COc1cc(N2C[C@@H]3CN[C@@H]3C2)cnc1Br
Activity [1]: 72%
EC50 ([2]; read-out: EC50): 4000 nM
EC50 ([3]; read-out: EC50): 2200 nM
Activity [4]: 64%
Ki [5]: 1.9 nM
Log Ki [5]: -8.71

COc1cncc(N2C[C@@H]3CNC[C@@H]32)c1
Activity [1]: 64%
EC50 ([2]; read-out: EC50): 31200 nM
EC50 ([3]; read-out: EC50): 24700 nM
EC50 ([3]; read-out: Log EC50 (converted)): 22900 nM
Activity [4]: 43%
Ki [5]: 7.2 nM
Log Ki [5]: -8.14

Cc1ncc(N2C[C@H]3CN[C@H]3C2)cc1C#N
Activity [1]: 101%
EC50 ([2]; read-out: EC50): 90 nM
EC50 ([3]; read-out: EC50): 500 nM
EC50 ([3]; read-out: Log EC50 (converted)): 43.7 nM
Activity [4]: 136%
Ki [5]: 0.06 nM
Log Ki [5]: -10.22

Cc1cc(N2C[C@H]3CNC[C@H]32)cnc1Cl
Activity [1]: 97%
EC50 ([2]; read-out: EC50): 600 nM
EC50 ([3]; read-out: EC50): 200 nM
EC50 ([3]; read-out: Log EC50 (converted)): 229 nM
Activity [4]: 133%
Ki [5]: 0.2 nM
Log Ki [5]: -9.7

Clc1ccc(N2C[C@@H]3CN[C@@H]3C2)cn1
Activity [1]: 110%
EC50 ([2]; read-out: EC50): 400 nM
EC50 ([3]; read-out: EC50): 200 nM
EC50 ([3]; read-out: Log EC50 (converted)): 162 nM
Activity [4]: 162%
Ki [5]: 0.6 nM
Log Ki [5]: -9.24

Cc1ncc(N2C[C@@H]3CN[C@@H]3C2)cc1C#N
Activity [1]: 94%
EC50 ([2]; read-out: EC50): 900 nM
EC50 ([3]; read-out: EC50): 800 nM
EC50 ([3]; read-out: Log EC50 (converted)): 724 nM
Activity [4]: 119%
Ki [5]: 0.6 nM
Log Ki [5]: -9.2

N#Cc1cncc(N2C[C@@H]3CN[C@@H]3C2)c1
Activity [1]: 84%
EC50 ([2]; read-out: EC50): 7100 nM
EC50 ([3]; read-out: EC50): 14600 nM
EC50 ([3]; read-out: Log EC50 (converted)): 13200 nM
Activity [4]: 102%
Ki [5]: 1.7 nM
Log Ki [5]: -8.77

Cc1ncc(N2C[C@@H]3CNC[C@@H]32)cc1C#N
Activity [1]: 95%
EC50 ([2]; read-out: EC50): 1600 nM
EC50 ([3]; read-out: EC50): 500 nM
Activity [4]: 116%
Ki [5]: 0.7 nM
Log Ki [5]: -9.18

Cc1cc(N2C[C@@H]3CNC[C@@H]32)cnc1Cl
Activity [1]: 89%
EC50 ([2]; read-out: EC50): 2200 nM
EC50 ([3]; read-out: EC50): 600 nM
Activity [4]: 134%
Ki [5]: 0.2 nM
Log Ki [5]: -9.7

N#Cc1cc(N2C[C@@H]3CN[C@@H]3C2)cnc1Br
Activity [1]: 91%
EC50 ([2]; read-out: EC50): 600 nM
EC50 ([3]; read-out: EC50): 800 nM
Activity [4]: 146%
Ki [5]: 0.3 nM
Log Ki [5]: -9.51

Cc1cncc(N2C[C@@H]3CN[C@@H]3C2)c1
Activity [1]: 74%
EC50 ([2]; read-out: EC50): 8000 nM
EC50 ([2]; read-out: Log EC50 (converted)): 33100 nM
EC50 ([3]; read-out: EC50): 39900 nM
EC50 ([3]; read-out: Log EC50 (converted)): 30900 nM
Activity [4]: 76%
Ki [5]: 2.5 nM
Log Ki [5]: -8.61

N#Cc1cc(N2C[C@H]3CNC[C@H]32)cnc1Br
Activity [1]: 95%
EC50 ([2]; read-out: EC50): 2000 nM
EC50 ([3]; read-out: EC50): 400 nM
EC50 ([3]; read-out: Log EC50 (converted)): 324 nM
Activity [4]: 100%
Ki [5]: 0.3 nM
Log Ki [5]: -9.6

Brc1cncc(N2C[C@@H]3CN[C@@H]3C2)c1
Activity [1]: 68%
EC50 ([2]; read-out: EC50): 9100 nM
EC50 ([3]; read-out: EC50): 6500 nM
EC50 ([3]; read-out: Log EC50 (converted)): 6170 nM
Activity [4]: 53%
Ki [5]: 1.4 nM
Log Ki [5]: -8.84

Clc1ccc(N2C[C@@H]3CNC[C@@H]32)cn1
Activity [1]: 94%
EC50 ([2]; read-out: EC50): 1200 nM
EC50 ([3]; read-out: EC50): 300 nM
Activity [4]: 107%
Ki [5]: 1.3 nM
Log Ki [5]: -8.9

Cc1cc(N2C[C@@H]3CN[C@@H]3C2)cnc1C
Activity [1]: 85%
EC50 ([2]; read-out: EC50): 3300 nM
EC50 ([3]; read-out: EC50): 1200 nM
Activity [4]: 76%
Ki [5]: 2.2 nM
Log Ki [5]: -8.65

COc1cc(N2C[C@H]3CN[C@H]3C2)cnc1Br
Activity [1]: 113%
EC50 ([2]; read-out: EC50): 100 nM
EC50 ([3]; read-out: EC50): 200 nM
EC50 ([3]; read-out: Log EC50 (converted)): 148 nM
Activity [4]: 159%
Ki [5]: 0.07 nM
Log Ki [5]: -10.15

Cc1cc(N2C[C@@H]3CNC[C@@H]32)cnc1C
Activity [1]: 78%
EC50 ([2]; read-out: EC50): 12300 nM
EC50 ([2]; read-out: Log EC50 (converted)): 12000 nM
EC50 ([3]; read-out: EC50): 1500 nM
Activity [4]: 83%
Ki [5]: 3.1 nM
Log Ki [5]: -8.51

Clc1cc(N2C[C@@H]3CN[C@@H]3C2)cnc1Br
Activity [1]: 92%
EC50 ([2]; read-out: EC50): 600 nM
EC50 ([3]; read-out: EC50): 400 nM
Activity [4]: 108%
Ki [5]: 0.2 nM
Log Ki [5]: -9.62
